# Test results from the M2OR odorant receptor database.
# How the values were obtained:
# Details in all cases: stereoisomer not certain
# [1] = molecular target: T1, OR2L13 (Homo sapiens) (UniProt Q8N349)
# T1 sequence (whole entry): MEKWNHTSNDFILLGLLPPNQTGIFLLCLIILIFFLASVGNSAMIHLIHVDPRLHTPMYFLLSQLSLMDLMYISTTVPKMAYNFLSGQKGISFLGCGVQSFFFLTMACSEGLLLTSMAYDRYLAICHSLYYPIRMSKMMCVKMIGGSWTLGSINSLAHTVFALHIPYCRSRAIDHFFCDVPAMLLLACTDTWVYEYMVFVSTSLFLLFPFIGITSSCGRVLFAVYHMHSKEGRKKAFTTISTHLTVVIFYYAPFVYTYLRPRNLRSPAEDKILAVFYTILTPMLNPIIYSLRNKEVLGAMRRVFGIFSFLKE
# Procedure, shortened: (§1)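 Whether a receptor–molecule pair is responsive (active) rests on the original authors' judgment that its measured signal was statistically different from baseline. Pairs without that judgment are non-responsive (inactive). Sources used varied assay methods, commonly transient luciferase assays in mammalian cell lines.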
# [2] = molecular target: T2, OR2L2 (Homo sapiens) (UniProt Q8NH16)
# T2 sequence (whole entry): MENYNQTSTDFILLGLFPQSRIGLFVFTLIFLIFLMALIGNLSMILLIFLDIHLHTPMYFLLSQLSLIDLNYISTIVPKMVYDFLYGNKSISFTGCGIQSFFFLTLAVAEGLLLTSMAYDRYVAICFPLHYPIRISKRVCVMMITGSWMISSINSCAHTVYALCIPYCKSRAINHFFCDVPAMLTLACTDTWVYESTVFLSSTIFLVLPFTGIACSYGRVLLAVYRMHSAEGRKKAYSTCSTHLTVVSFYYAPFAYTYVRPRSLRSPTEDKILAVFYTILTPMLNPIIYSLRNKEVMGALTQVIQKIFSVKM
# Procedure, shortened: as §1
# [3] = molecular target: T3, OR2L3 (Homo sapiens) (UniProt Q8NG85)
# T3 sequence (whole entry): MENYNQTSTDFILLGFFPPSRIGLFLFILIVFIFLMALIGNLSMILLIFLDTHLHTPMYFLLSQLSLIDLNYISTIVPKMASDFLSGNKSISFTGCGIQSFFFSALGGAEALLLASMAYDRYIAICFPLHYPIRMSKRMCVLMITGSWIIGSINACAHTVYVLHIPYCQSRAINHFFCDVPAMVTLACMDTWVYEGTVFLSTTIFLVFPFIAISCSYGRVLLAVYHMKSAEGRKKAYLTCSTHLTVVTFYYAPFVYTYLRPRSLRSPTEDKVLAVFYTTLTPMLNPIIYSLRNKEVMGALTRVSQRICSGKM
# Procedure, shortened: as §1
# [4] = molecular target: T4, OR2L5 (Homo sapiens) (UniProt Q8NG80)
# T4 sequence (whole entry): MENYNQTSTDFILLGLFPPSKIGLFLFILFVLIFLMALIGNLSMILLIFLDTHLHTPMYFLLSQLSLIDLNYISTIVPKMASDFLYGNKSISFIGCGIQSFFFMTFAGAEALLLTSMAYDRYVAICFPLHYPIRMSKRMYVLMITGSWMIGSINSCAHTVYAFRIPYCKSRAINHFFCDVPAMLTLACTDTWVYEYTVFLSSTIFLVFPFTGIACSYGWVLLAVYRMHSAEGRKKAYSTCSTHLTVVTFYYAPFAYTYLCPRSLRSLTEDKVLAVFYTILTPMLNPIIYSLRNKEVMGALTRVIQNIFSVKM
# Procedure, shortened: as §1
# [5] = molecular target: T5, OR2L8 (Homo sapiens) (UniProt Q8NGY9)
# T5 sequence (whole entry): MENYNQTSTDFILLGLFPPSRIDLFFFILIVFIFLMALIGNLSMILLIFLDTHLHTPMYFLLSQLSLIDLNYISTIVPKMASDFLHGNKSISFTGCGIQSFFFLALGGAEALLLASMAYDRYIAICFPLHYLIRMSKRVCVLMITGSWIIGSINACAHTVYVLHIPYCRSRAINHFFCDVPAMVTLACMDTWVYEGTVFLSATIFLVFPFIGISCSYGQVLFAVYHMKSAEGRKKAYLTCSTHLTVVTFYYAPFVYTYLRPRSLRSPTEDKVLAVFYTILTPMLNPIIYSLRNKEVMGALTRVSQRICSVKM
# Procedure, shortened: as §1
# [6] = molecular target: T6, OR2M2 (Homo sapiens) (UniProt Q96R28)
# T6 sequence (whole entry): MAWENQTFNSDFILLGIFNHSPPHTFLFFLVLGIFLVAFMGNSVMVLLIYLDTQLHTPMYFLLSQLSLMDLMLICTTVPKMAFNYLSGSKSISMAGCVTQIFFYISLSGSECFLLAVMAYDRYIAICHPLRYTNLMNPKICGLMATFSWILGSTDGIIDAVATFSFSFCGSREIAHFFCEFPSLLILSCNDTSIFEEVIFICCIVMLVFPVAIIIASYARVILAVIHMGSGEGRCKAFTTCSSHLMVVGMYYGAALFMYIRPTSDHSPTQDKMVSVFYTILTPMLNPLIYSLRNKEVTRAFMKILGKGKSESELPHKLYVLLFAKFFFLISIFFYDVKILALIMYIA
# Procedure, shortened: as §1
# [7] = molecular target: T7, OR2M3 (Homo sapiens) (UniProt Q8NG83)
# T7 sequence (whole entry): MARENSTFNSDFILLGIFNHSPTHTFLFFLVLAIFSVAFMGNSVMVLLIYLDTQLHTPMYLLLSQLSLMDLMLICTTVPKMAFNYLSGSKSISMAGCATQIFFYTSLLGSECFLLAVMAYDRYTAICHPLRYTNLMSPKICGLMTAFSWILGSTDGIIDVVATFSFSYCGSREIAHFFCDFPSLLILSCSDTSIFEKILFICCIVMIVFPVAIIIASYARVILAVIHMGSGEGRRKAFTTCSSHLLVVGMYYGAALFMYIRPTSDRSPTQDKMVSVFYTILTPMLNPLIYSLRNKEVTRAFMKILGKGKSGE
# Procedure, shortened: as §1
# [8] = tested on: OR2M3 A216T
# Chain of OR2M3 A216T (as listed by the source, stated change not applied): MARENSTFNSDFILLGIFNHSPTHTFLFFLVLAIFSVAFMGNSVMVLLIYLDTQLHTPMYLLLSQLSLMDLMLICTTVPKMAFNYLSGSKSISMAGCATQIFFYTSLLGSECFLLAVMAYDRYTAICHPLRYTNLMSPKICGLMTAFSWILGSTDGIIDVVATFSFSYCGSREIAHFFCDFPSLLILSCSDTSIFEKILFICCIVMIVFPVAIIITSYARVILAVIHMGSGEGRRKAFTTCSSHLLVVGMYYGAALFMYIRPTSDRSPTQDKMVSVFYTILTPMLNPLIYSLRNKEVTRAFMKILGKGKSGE
# Procedure, shortened: as §1
# [9] = tested on: OR2M3 A33G M144T
# Procedure, shortened: as §1
# [10] = tested on: OR2M3 A33G
# Chain of OR2M3 A33G (as listed by the source, stated change not applied): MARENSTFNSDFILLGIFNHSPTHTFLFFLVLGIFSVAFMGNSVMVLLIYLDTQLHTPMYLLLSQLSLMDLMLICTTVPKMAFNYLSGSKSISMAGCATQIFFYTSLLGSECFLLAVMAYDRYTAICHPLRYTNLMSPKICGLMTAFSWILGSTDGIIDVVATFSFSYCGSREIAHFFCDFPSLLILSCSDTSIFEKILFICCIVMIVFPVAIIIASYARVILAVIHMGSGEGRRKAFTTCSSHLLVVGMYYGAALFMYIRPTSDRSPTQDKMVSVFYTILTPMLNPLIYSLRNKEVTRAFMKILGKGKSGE
# Procedure, shortened: as §1
# 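Also: active if original authors judged signal statistically different from baseline.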
smiles,measurement,setting,value
CCCCCCCCCCCCCCCCCC(=O)OCC,odorant receptor agonist call,[1],inactive
CCCC(S)CCOC(C)=O (stereo not given),odorant receptor agonist call,[1],inactive
same,odorant receptor agonist call,[2],inactive
same,odorant receptor agonist call,[3],inactive
same,odorant receptor agonist call,[4],inactive
same,odorant receptor agonist call,[5],inactive
same,odorant receptor agonist call,[6],inactive
same,odorant receptor agonist call,[7],inactive
CCCCCCCCCCCCCCCC(=O)OCC,odorant receptor agonist call,[1],inactive
CCCCCCCCCCCCCCCCCC(=O)[O-].[H+],odorant receptor agonist call,[1],inactive
CCCCCCCCCCCCCCCCCC(=O)OC,odorant receptor agonist call,[1],inactive
CCCCCCCCCC(=O)OC,odorant receptor agonist call,[1],inactive
CC(C)=CCCC(C)=CCCC(C)=CCO,odorant receptor agonist call,[1],inactive
CCCCCCCCCCCCCCCC(=O)OC,odorant receptor agonist call,[1],inactive
CC(C=O)Cc1ccc(C(C)(C)C)cc1 (stereo not given),odorant receptor agonist call,[1],inactive
Cc1cnc(C)c(C)n1,odorant receptor agonist call,[1],inactive
same,odorant receptor agonist call,[2],inactive
same,odorant receptor agonist call,[3],inactive
same,odorant receptor agonist call,[4],inactive
same,odorant receptor agonist call,[5],inactive
same,odorant receptor agonist call,[6],inactive
same,odorant receptor agonist call,[7],inactive
CCCCC(=O)C(C)=O,odorant receptor agonist call,[1],inactive
Cc1ccc(C(C)C)cc1,odorant receptor agonist call,[1],inactive
Cc1cccc(C)c1C,odorant receptor agonist call,[1],inactive
CCCCCC(=O)C(C)C(C)=O (stereo not given),odorant receptor agonist call,[1],inactive
same,odorant receptor agonist call,[2],inactive
same,odorant receptor agonist call,[3],inactive
same,odorant receptor agonist call,[4],inactive
same,odorant receptor agonist call,[5],inactive
same,odorant receptor agonist call,[6],inactive
same,odorant receptor agonist call,[7],inactive
CCC(O)CC,odorant receptor agonist call,[1],inactive
COc1ccc2[nH]cc(CCNC(C)=O)c2c1,odorant receptor agonist call,[1],inactive
CCCCCCCCCCCCCC(=O)OC,odorant receptor agonist call,[1],inactive
CCCCCCCCCCCCO,odorant receptor agonist call,[1],active
CCCCCCCCCCCC(=O)OC,odorant receptor agonist call,[1],inactive
Cc1cnc(C)cn1,odorant receptor agonist call,[1],inactive
CCCC(=O)CC,odorant receptor agonist call,[1],inactive
CC1=C(O)C(=O)OC1C (stereo not given),odorant receptor agonist call,[1],inactive
same,odorant receptor agonist call,[2],inactive
same,odorant receptor agonist call,[3],inactive
same,odorant receptor agonist call,[4],inactive
same,odorant receptor agonist call,[5],inactive
same,odorant receptor agonist call,[6],inactive
same,odorant receptor agonist call,[7],inactive
CCCCCCCCO,odorant receptor agonist call,[1],inactive
same,odorant receptor agonist call,[2],inactive
CCCCOCC(C)O (stereo not given),odorant receptor agonist call,[1],inactive
CCCCCCCCCCCCCC(=O)OCC,odorant receptor agonist call,[1],inactive
CCCCCCCCCCCC(=O)O,odorant receptor agonist call,[1],inactive
CCCCCCCCCCCC(=O)OCC,odorant receptor agonist call,[1],inactive
CC(O)C(=O)[O-].[H+] (stereo not given),odorant receptor agonist call,[1],inactive
CC1=C(O)C(=O)C(C)O1 (stereo not given),odorant receptor agonist call,[1],inactive
same,odorant receptor agonist call,[2],inactive
same,odorant receptor agonist call,[3],inactive
same,odorant receptor agonist call,[4],inactive
same,odorant receptor agonist call,[5],inactive
same,odorant receptor agonist call,[6],inactive
same,odorant receptor agonist call,[7],inactive
CCCCCCCC(=O)OC,odorant receptor agonist call,[1],inactive
CCCCCC(S)C(C)CO (stereo not given),odorant receptor agonist call,[1],inactive
same,odorant receptor agonist call,[2],inactive
same,odorant receptor agonist call,[3],inactive
same,odorant receptor agonist call,[4],inactive
same,odorant receptor agonist call,[5],inactive
same,odorant receptor agonist call,[6],inactive
same,odorant receptor agonist call,[7],inactive
CCCCCCCCCCCCCC(=O)O,odorant receptor agonist call,[1],inactive
CCCO,odorant receptor agonist call,[1],inactive
CC1=NC(C)C(C)S1 (stereo not given),odorant receptor agonist call,[1],inactive
same,odorant receptor agonist call,[2],inactive
same,odorant receptor agonist call,[3],inactive
same,odorant receptor agonist call,[4],inactive
same,odorant receptor agonist call,[5],inactive
same,odorant receptor agonist call,[6],inactive
same,odorant receptor agonist call,[7],inactive
CCCCCCCCCCCCCCC(=O)O,odorant receptor agonist call,[1],inactive
CCCCCCCCCCCCCCCC(=O)[O-].[H+],odorant receptor agonist call,[1],inactive
CCCCCCC(=O)[O-].[H+],odorant receptor agonist call,[1],inactive
Cc1ccc(O)cc1,odorant receptor agonist call,[7],inactive
CCC(C)C(=O)OC (stereo not given),odorant receptor agonist call,[7],inactive
CC(=O)C1=NCCS1,odorant receptor agonist call,[7],inactive
C=CC(O)CCCCC (stereo not given),odorant receptor agonist call,[7],inactive
CC(=O)c1c(C)c([N+](=O)[O-])c(C(C)(C)C)c([N+](=O)[O-])c1C,odorant receptor agonist call,[1],inactive
same,odorant receptor agonist call,[3],inactive
same,odorant receptor agonist call,[4],inactive
same,odorant receptor agonist call,[5],inactive
same,odorant receptor agonist call,[6],inactive
same,odorant receptor agonist call,[7],inactive
CCOC(=O)C1CCCCC1,odorant receptor agonist call,[7],inactive
CCC=CCCC=CC=O,odorant receptor agonist call,[7],inactive
OCC=Cc1ccccc1,odorant receptor agonist call,[7],inactive
CCCCC(=O)OCC,odorant receptor agonist call,[7],inactive
CC(=O)O,odorant receptor agonist call,[1],inactive
same,odorant receptor agonist call,[7],inactive
CCCCCCC=CCCC=O,odorant receptor agonist call,[1],inactive
same,odorant receptor agonist call,[2],inactive
same,odorant receptor agonist call,[3],inactive
same,odorant receptor agonist call,[4],inactive
same,odorant receptor agonist call,[5],inactive
same,odorant receptor agonist call,[6],inactive
same,odorant receptor agonist call,[7],inactive
CCCCCC=CCCC=O,odorant receptor agonist call,[7],inactive
CC(CO)CS (stereo not given),odorant receptor agonist call,[1],inactive
same,odorant receptor agonist call,[2],inactive
same,odorant receptor agonist call,[3],inactive
same,odorant receptor agonist call,[4],inactive
same,odorant receptor agonist call,[5],inactive
same,odorant receptor agonist call,[6],inactive
same,odorant receptor agonist call,[7],inactive
CC=Cc1ccc(OC)cc1,odorant receptor agonist call,[7],inactive
CCCCC(S)C(C)CO (stereo not given),odorant receptor agonist call,[1],inactive
same,odorant receptor agonist call,[2],inactive
same,odorant receptor agonist call,[3],inactive
same,odorant receptor agonist call,[4],inactive
same,odorant receptor agonist call,[5],inactive
same,odorant receptor agonist call,[6],inactive
same,odorant receptor agonist call,[7],inactive
CCC=CCCC=CCO,odorant receptor agonist call,[7],inactive
CC1CCCCCCCCCCCCC(=O)C1 (stereo not given),odorant receptor agonist call,[1],inactive
same,odorant receptor agonist call,[3],inactive
same,odorant receptor agonist call,[4],inactive
same,odorant receptor agonist call,[5],inactive
same,odorant receptor agonist call,[6],inactive
same,odorant receptor agonist call,[7],inactive
CSCSC,odorant receptor agonist call,[7],inactive
CCC1OC(=O)C(O)=C1C (stereo not given),odorant receptor agonist call,[1],inactive
same,odorant receptor agonist call,[2],inactive
same,odorant receptor agonist call,[3],inactive
same,odorant receptor agonist call,[4],inactive
same,odorant receptor agonist call,[5],inactive
same,odorant receptor agonist call,[6],inactive
same,odorant receptor agonist call,[7],inactive
C=C1CCC2CC1C2(C)C (stereo not given),odorant receptor agonist call,[1],inactive
same,odorant receptor agonist call,[7],inactive
CCCCCC=O,odorant receptor agonist call,[7],inactive
C=C(C)C1CC=C(C)CC1 (stereo not given),odorant receptor agonist call,[1],inactive
same,odorant receptor agonist call,[7],inactive
CCC(C)CO (stereo not given),odorant receptor agonist call,[1],inactive
same,odorant receptor agonist call,[7],inactive
CCC(S)C(C)CO (stereo not given),odorant receptor agonist call,[1],inactive
same,odorant receptor agonist call,[2],inactive
same,odorant receptor agonist call,[3],inactive
same,odorant receptor agonist call,[4],inactive
same,odorant receptor agonist call,[5],inactive
same,odorant receptor agonist call,[6],inactive
same,odorant receptor agonist call,[7],active
same,odorant receptor agonist call,[8],active
same,odorant receptor agonist call,[9],inactive
same,odorant receptor agonist call,[10],active
CCCCCCCCC=CC=O,odorant receptor agonist call,[7],inactive
CCCCCCCC(=O)OCC,odorant receptor agonist call,[1],inactive
same,odorant receptor agonist call,[7],inactive
CCC(=O)O,odorant receptor agonist call,[1],inactive
same,odorant receptor agonist call,[7],inactive
CCCCCCCCCC(=O)OCC,odorant receptor agonist call,[1],inactive
same,odorant receptor agonist call,[7],inactive
CC1=CCC2CC1C2(C)C (stereo not given),odorant receptor agonist call,[1],inactive
same,odorant receptor agonist call,[7],inactive
CCCCC1CCC(=O)O1 (stereo not given),odorant receptor agonist call,[7],inactive
COC(=O)C(C)C,odorant receptor agonist call,[7],inactive
CCc1ncc(C)nc1CC,odorant receptor agonist call,[7],inactive
CCC1OC(C)=C(O)C1=O (stereo not given),odorant receptor agonist call,[1],inactive
same,odorant receptor agonist call,[2],inactive
same,odorant receptor agonist call,[3],inactive
same,odorant receptor agonist call,[4],inactive
same,odorant receptor agonist call,[5],inactive
same,odorant receptor agonist call,[6],inactive
same,odorant receptor agonist call,[7],inactive
